Active and inactive are the calls of the source. The calls are words filed in the database; no cut-off is given here.
How the values were obtained:
[1] = target: T1, Alpha-1A adrenergic receptor (Bos taurus, UniProt P18130); assay: In Vitro Alpha-1 adrenergic receptor binding affinity on calf frontal cortex membrane preparation; type: tissue-based
T1 sequence (P18130 whole entry): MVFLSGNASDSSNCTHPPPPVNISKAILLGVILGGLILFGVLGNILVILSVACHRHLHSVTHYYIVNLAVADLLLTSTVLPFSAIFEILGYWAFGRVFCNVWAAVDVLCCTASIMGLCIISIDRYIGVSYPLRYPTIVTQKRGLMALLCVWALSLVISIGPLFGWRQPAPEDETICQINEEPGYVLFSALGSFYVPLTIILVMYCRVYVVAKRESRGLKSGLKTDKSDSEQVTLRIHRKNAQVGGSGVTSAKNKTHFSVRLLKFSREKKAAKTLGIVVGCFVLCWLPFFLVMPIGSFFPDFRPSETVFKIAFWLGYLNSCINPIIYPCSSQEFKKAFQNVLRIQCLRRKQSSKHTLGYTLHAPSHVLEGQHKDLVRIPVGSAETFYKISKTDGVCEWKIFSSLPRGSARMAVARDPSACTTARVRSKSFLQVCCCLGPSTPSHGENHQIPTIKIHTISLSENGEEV
Outline: (§1)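 Calf frontal cortex membranes (0.5 mg protein/mL) incubated 40 min at 25 °C with 0.5 nM [3H]prazosin in 50 mM phosphate buffer with 10 mM MgCl2. Competitors at 10^-9 to 10^-4 M. Nonspecific binding set with 10 µM phentolamine. Stopped by rapid vacuum filtration through glass fibre filters, then washed three times with ice-cold buffer. Ki reported.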

[2] = In vitro alpha-2 adrenergic receptor binding affinity was determined on calf frontal cortex membrane preparation; type: tissue-based, Bos taurus
Rattus norvegicus [3] = assay: Effect after 25 mg/kg, po, on heart rate in conscious spontaneously hypertensive rats; type: functional
Outline: (§2)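 Studied conscious 24 h after surgery. Dosed by oral gavage after ≥40 min stabilisation, n=6/group. Vehicle 0.5% carboxymethylcellulose, 5 mL/kg. MAP and HR recorded over 24 h. Output is the maximal change from baseline (mmHg, bpm, %). Repeated-measures ANOVA with Dunnett's tests.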

Rattus norvegicus [4] = assay: Effect at (25 mg/kg, ip) on heart rate in anesthetized spontaneously hypertensive rats; type: functional
Outline: (§3)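 Adult male SHR anaesthetised with sodium pentobarbital 50 mg/kg ip, left carotid catheter filled with heparinised saline. BP and HR (HR from pulse pressure) stabilised ≥40 min before a single ip dose, n=6/group. Vehicle 0.5% carboxymethylcellulose in water, 2.5 mL/kg. Recorded over 90 min. Output is the maximal change in MAP (mmHg) and HR (bpm) from pre-dose baseline, also as %. Repeated-measures ANOVA with Dunnett's tests.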

Rattus norvegicus [5] = assay: Effect after 25 mg/kg, po, on mean arterial blood pressure in conscious spontaneously hypertensive rats; type: functional; outline: as §2
Rattus norvegicus [6] = assay: Effect (25 mg/kg ip) on heart rate in anesthetized spontaneously hypertensive rats; type: functional; outline: as §3
Rattus norvegicus [7] = assay: Effect (25 mg/kg ip) on mean arterial blood pressure in anesthetized spontaneously hypertensive rats; type: functional; outline: as §3
[8] = In vitro alpha-1 adrenergic receptor binding affinity was determined on calf frontal cortex membrane preparation; type: tissue-based, Bos taurus; outline: as §1
Rattus norvegicus [9] = assay: Effect after 10 mg/kg, po, on heart rate in conscious spontaneously hypertensive rats; type: functional; outline: as §2
Rattus norvegicus [10] = assay: Effect after 100 mg/kg, po, on heart rate in conscious spontaneously hypertensive rats; type: functional; outline: as §2
Rattus norvegicus [11] = assay: Effect after 30 mg/kg, po, on heart rate in conscious spontaneously hypertensive rats; type: functional; outline: as §2
Rattus norvegicus [12] = assay: Effect after 10 mg/kg, po, on mean arterial blood pressure in conscious spontaneously hypertensive rats; type: functional; outline: as §2
Rattus norvegicus [13] = assay: Effect after 100 mg/kg, po, on mean arterial blood pressure in conscious spontaneously hypertensive rats; type: functional; outline: as §2
Rattus norvegicus [14] = assay: Effect after 30 mg/kg, po, on mean arterial blood pressure in conscious spontaneously hypertensive rats; type: functional; outline: as §2
[15] = target: imidazoline I2 binding site (Oryctolagus cuniculus); assay: In vitro binding affinity determined against imidazoline receptor I-2 using rabbit kidney preparation
Rattus norvegicus [16] = assay: Effect at 25 mg/kg, ip, on mean arterial blood pressure in anesthetized spontaneously hypertensive rats; lethal at 12.5 mg; toxic at 5 mg; inactive at 0.5 mg; type: functional, organism-based; parameters: dose 25 mg/kg

CN1CC(C2=NCCN2)Oc2ccccc21 (stereo not drawn)
Ki [1]: 1100 nM | Ki [2]: 74 nM | Max delta HR (Rattus norvegicus [3]): -97 beats min-1 | Variation (Rattus norvegicus [3]): -26% | Max delta HR (Rattus norvegicus [4]): -148 beats min-1 | Max delta MAP (Rattus norvegicus [5]): -65 mmHg | Variation (Rattus norvegicus [5]): -36% | Variation (Rattus norvegicus [6]): -44% | Max delta MAP (Rattus norvegicus [7]): -36 mmHg | Variation (Rattus norvegicus [7]): -21%

Cc1ccc2c(c1)N(C)CC(C1=NCCN1)O2 (stereo not drawn)
Ki [8]: > 1000 nM | Ki [2]: 70 nM | Max delta HR (Rattus norvegicus [9]): -11 beats min-1 | Variation (Rattus norvegicus [9]): -3% | Max delta HR (Rattus norvegicus [10]): -77 beats min-1 | Variation (Rattus norvegicus [10]): -23% | Max delta HR (Rattus norvegicus [11]): -32 beats min-1 | Variation (Rattus norvegicus [11]): -10% | Max delta HR (Rattus norvegicus [4]): -127 beats min-1 | Max delta MAP (Rattus norvegicus [12]): -18 mmHg | Variation (Rattus norvegicus [12]): -10% | Max delta MAP (Rattus norvegicus [13]): -53 mmHg | Variation (Rattus norvegicus [13]): -28% | Max delta MAP (Rattus norvegicus [14]): -43 mmHg | Variation (Rattus norvegicus [14]): -23% | Variation (Rattus norvegicus [6]): -37% | Max delta MAP (Rattus norvegicus [7]): -32 mmHg | Variation (Rattus norvegicus [7]): -175% | Ki [15]: 1.99 nM

Cc1cc(C)c2c(c1)N(C)CC(C1=NCCN1)O2 (stereo not drawn)
Ki [8]: > 1000 nM | Ki [2]: 12.4 nM | Max delta MAP (Rattus norvegicus [16]): inactive | Variation (Rattus norvegicus [16]): inactive

From ChEMBL document CHEMBL1136789, “Synthesis and biological evaluation of new 2-(4,5-dihydro-1H-imidazol-2-yl)-3,4-dihydro-2H-1,4-benzoxazine derivatives” (J Med Chem, 2003)
